Results: ChEMBL document CHEMBL2331224 (J Med Chem, 2013)
Activity calls are given as the source filed them. The calls are words filed in the database; no cut-off is given here.

What was measured:
[1] = molecular target: RXR alpha/PPAR gamma (Homo sapiens) (UniProt P37231+P19793); assay: Transactivation of PPARgamma/RXRalpha (unknown origin) by luciferase reporter gene assay relative to TIPP703; format: protein-complex assay
In short: (§1)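 Heterodimer reporter in COS-1 cells co-transfected with RXRα (0.5 μg), partner receptor (LXRα for line 2, PPARγ for line 3; 0.5 μg), partner response element-luciferase (4.0 μg), and SEAP. Compound (DMSO below 1%) with ~2.0 × 10⁴ cells/well, 18 h, 37 °C; luciferase normalized to SEAP; triplicate, three runs.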

[2] = molecular target: T1, Retinoic acid receptor RXR-alpha (Homo sapiens) (UniProt P19793); assay: Transactivation of RXRalpha (unknown origin) expressed in COS1 cells at 10 uM after 18 hrs by luciferase reporter gene assay relative to bexarotene; format: cell-based; settings: COS-1
T1 sequence (whole entry): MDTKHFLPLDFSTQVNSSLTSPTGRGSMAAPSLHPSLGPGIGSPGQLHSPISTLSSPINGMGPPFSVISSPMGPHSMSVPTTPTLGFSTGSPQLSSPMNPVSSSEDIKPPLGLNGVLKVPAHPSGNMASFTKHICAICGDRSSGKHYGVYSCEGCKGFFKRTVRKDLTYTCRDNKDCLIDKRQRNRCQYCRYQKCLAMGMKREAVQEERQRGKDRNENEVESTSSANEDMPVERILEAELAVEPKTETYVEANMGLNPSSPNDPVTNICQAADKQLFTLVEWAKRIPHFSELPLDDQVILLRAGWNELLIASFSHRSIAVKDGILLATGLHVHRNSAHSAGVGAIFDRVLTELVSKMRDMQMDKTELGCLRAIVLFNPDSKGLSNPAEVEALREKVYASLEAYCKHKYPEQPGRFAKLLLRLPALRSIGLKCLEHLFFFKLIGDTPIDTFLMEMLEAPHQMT
In short: (§2)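 COS-1 cells in DMEM with 10% FBS at 37 °C, 5% CO2, transfected with RXRα, an RXR-response-element luciferase reporter and a SEAP background vector. Cells were seeded at about 2.0 × 10⁴ per well with compound (DMSO below 1%) for 18 h. Luciferase was normalized to SEAP and expressed relative to 1 μM reference RXR full agonist as 100%. EC50 came from full dose-response curves. Triplicates, at least three experiments.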

[3] = molecular target: T1, Retinoic acid receptor RXR-alpha (Homo sapiens); assay: Partial agonist activity at RXRalpha (unknown origin) expressed in COS1 cells after 18 hrs by luciferase reporter gene assay relative to bexarotene; format: cell-based; settings: COS-1; in short: as §2
[4] = tested on: Mus musculus; assay: Toxicity against KKAy mouse assessed as plasma AST level at 10 mg/kg/day, po for 14 days (reference value: 49.6 +/- 2.3 IU); format: organism-based; set-up: route oral; settings: in vivo, 336 h
[5] = molecular target: T2, Retinoic acid receptor RXR-gamma (Homo sapiens) (UniProt P48443); assay: Partial agonist activity at RXRgamma (unknown origin) by luciferase reporter gene assay relative to LGD1069
T2 sequence (whole entry): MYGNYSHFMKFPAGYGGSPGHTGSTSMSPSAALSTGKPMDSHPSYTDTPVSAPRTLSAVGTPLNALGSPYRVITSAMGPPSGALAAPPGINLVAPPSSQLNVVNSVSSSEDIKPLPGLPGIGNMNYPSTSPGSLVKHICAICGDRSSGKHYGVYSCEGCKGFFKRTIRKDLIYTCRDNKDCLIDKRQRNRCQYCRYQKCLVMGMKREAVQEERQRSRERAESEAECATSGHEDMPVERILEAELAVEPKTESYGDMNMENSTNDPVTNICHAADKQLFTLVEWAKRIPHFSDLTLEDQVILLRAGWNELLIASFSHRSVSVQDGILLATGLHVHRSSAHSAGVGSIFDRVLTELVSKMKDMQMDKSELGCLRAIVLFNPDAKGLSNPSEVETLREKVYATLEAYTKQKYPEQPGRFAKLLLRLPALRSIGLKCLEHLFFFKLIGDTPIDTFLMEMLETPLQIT

[6] = molecular target: Retinoic acid receptor RXR-alpha/oxysterols receptor LXR-alpha (Homo sapiens) (UniProt P19793+Q13133); assay: Transactivation of LXRalpha/RXRalpha (unknown origin) by luciferase reporter gene assay relative to carba-T0901317; format: protein-complex assay; in short: as §1
[7] = tested on: Mus musculus; assay: Toxicity against KKAy mouse assessed as plasma gammaGTP level at 10 mg/kg/day, po for 14 days (reference value: 5.8 +/- 0.6 IU); format: organism-based; set-up: route oral; settings: in vivo, 336 h
[8] = tested on: Mus musculus; assay: Toxicity in ICR mouse assessed as increase in blood triglyceride level at 30 mg/kg/day, po for 7 days; format: organism-based; set-up: route oral; settings: in vivo, 168 h
In short: (§3)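 Male ICR mice, 6−7 weeks old, four per cage, grouped by body weight. Oral 30 mg/kg or vehicle (1% ethanol/0.5% CMC in water, 10 mL/kg) once daily for 7 days, body weight recorded daily. After overnight fasting, mice were weighed under ether, and liver was removed and weighed. Serum was analysed on a dry-chemistry analyser for TG, TCHO, ALP, CRE, BUN and other markers. n = 7−23, ANOVA.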

[9] = tested on: Mus musculus; assay: Toxicity in ICR mouse assessed as weight gain at 30 mg/kg/day, po for 7 days relative to control; format: organism-based; set-up: route oral; settings: in vivo, 168 h; in short: as §3
[10] = molecular target: T3, Retinoic acid receptor RXR-alpha (Homo sapiens, UniProt P19793); assay: Partial agonist activity at RXRalpha (unknown origin) expressed in COS1 cells after 18 hrs by luciferase reporter gene assay; format: cell-based, COS-1; in short: as §2
T3 sequence (P19793 whole entry): T1 sequence (whole entry)

[11] = tested on: Rattus norvegicus; assay: Toxicity in Sprague-Dawley rat assessed as enlargement of spleen at 30 mg/kg, po for 28 days; format: organism-based; set-up: dose 30 mg/kg, route oral; settings: in vivo, 672 h
In short: (§4)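 Male and female SD rats, four weeks old on arrival, two per cage. Oral 30 mg/kg/day or vehicle (1% ethanol/0.5% CMC in water, 5 mL/kg) for 28 days, body weight recorded daily. After overnight fasting and isoflurane anaesthesia, liver, brain, kidney, spleen and testis were weighed, and serum was collected (2000g, 10 min, 4 °C) for blood chemistry.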

[12] = tested on: Plasma; assay: Plasma concentration in ICR mouse at 30 mg/kg, po by HPLC analysis; format: ADME, organism-based; set-up: dose 30 mg/kg, route oral; settings: read-out: Cp, in vivo
In short: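 Six-week-old male ICR mice (n = 6−9) got a single oral 30 mg/kg dose in 1% ethanol/0.5% CMC in water, 10 mL/kg. Plasma was extracted with ethyl acetate and reconstituted in methanol. Reversed-phase HPLC (ODS-3, 40 °C, methanol:33.3 mM ammonium acetate pH 5.0 85:15, UV 280 nm), quantified against an authentic-compound calibration plot.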

[13] = tested on: Rattus norvegicus; assay: Toxicity in Sprague-Dawley rat assessed as change in weight of organs at 30 mg/kg, po for 28 days; format: organism-based; set-up: dose 30 mg/kg, route oral; settings: in vivo, 672 h; in short: as §4

Compound: Cc1cc2c(cc1-n1c(C(F)(F)F)nc3cc(C(=O)O)ccc31)C(C)(C)CCC2(C)C
- Activity [1]: Active
- Efficacy [2]: 71%
- Emax [3]: 67%
- Activity [4]: 42.3 IU
- Activity [5]: Active
- Activity [6]: Active
- Activity [7]: 6.3 IU
- Activity [8]: Non-toxic
- Activity [9]: Non-toxic
- EC50 [10]: 0.015 µM
- Activity [11]: Toxic
- concentration [12]: > 6 µM
- Activity [13]: Non-toxic
